Test results from ChEMBL document CHEMBL4842318, “A γ-lactam siderophore antibiotic effective against multidrug-resistant Pseudomonas aeruginosa, Klebsiella pneumoniae, and Acinetobacter spp” (Eur J Med Chem, 2021).
In brackets after ≈: the same amount, converted by molar mass.

Assays:
[1] = tested on: Acinetobacter baumannii; test: Antibacterial activity against panel of 198 clinical isolates Acinetobacter baumannii assessed as inhibition of bacterial growth by microdilution method; format: functional
[2] = tested on: Acinetobacter baumannii; test: Antibacterial activity against carbapenem resistant Acinetobacter baumannii isolate PR-345 assessed as bacterial growth inhibition by microdilution method; format: functional
Procedure, shortened: (§1)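 Broth microdilution in Chelex-treated, iron-depleted cation-adjusted Mueller-Hinton broth, following the protocol used for siderophore-containing antibiotics; inoculum lowered to 6 × 10^4 cfu/mL; MIC read as growth inhibition, in μg/mL.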

[3] = tested on: Acinetobacter baumannii; test: Antibacterial activity against carbapenem resistant Acinetobacter baumannii isolate PR-387 assessed as bacterial growth inhibition by microdilution method; format: functional; procedure, shortened: as §1
[4] = tested on: Acinetobacter baumannii; test: Antibacterial activity against carbapenem resistant Acinetobacter baumannii isolate PR-399 assessed as bacterial growth inhibition by microdilution method; format: functional; procedure, shortened: as §1
[5] = Antibacterial activity against carbapenem susceptible Acinetobacter nosocomialis isolate PR-412 assessed as bacterial growth inhibition by microdilution method; format: functional
Procedure, shortened: (§2)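 Broth microdilution MIC in iron-depleted (Chelex resin-treated) cation-adjusted Mueller-Hinton broth, following the protocol used for siderophore-containing antibiotics. Inoculum was lowered to 6 × 10^4 cfu/mL.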

[6] = tested on: Acinetobacter baumannii; test: Antibacterial activity against carbapenem susceptible Acinetobacter baumannii isolate PR-452 assessed as bacterial growth inhibition by microdilution method; format: functional; procedure, shortened: as §2
[7] = tested on: Acinetobacter baumannii; test: Antibacterial activity against carbapenem susceptible Acinetobacter baumannii isolate PR-478 assessed as bacterial growth inhibition by microdilution method; format: functional; procedure, shortened: as §2
[8] = tested on: Acinetobacter baumannii; test: Antibacterial activity against carbapenem resistant Acinetobacter baumannii isolate PR-314 assessed as inhibition of bacterial growth at 1:1 compound to sulbactam concentration by microdilution method; format: functional
Procedure, shortened: (§3)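 Iron-depleted (Chelex-treated) cation-adjusted Mueller-Hinton broth microdilution; inoculum 6 × 10^4 cfu/mL. Test agent and sulbactam mixed 1:1 by mass and serially 2-fold diluted together. MIC in μg/mL.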

[9] = tested on: Acinetobacter baumannii; test: Antibacterial activity against carbapenem resistant Acinetobacter baumannii isolate PR-319 assessed as inhibition of bacterial growth at 1:1 compound to sulbactam concentration by microdilution method; format: functional; procedure, shortened: as §3
[10] = tested on: Acinetobacter baumannii; test: Antibacterial activity against carbapenem resistant Acinetobacter baumannii isolate PR-326 assessed as inhibition of bacterial growth at 1:1 compound to sulbactam concentration by microdilution method; format: functional; procedure, shortened: as §3
[11] = tested on: Acinetobacter baumannii; test: Antibacterial activity against carbapenem resistant Acinetobacter baumannii isolate PR-380 assessed as inhibition of bacterial growth at 1:1 compound to sulbactam concentration by microdilution method; format: functional; procedure, shortened: as §3
[12] = tested on: Acinetobacter baumannii; test: Antibacterial activity against carbapenem resistant Acinetobacter baumannii isolate PR-387 assessed as inhibition of bacterial growth at 1:1 compound to sulbactam concentration by microdilution method; format: functional; procedure, shortened: as §3
[13] = Antibacterial activity against carbapenem susceptible Acinetobacter nosocomialis isolate PR-362 assessed as inhibition of bacterial growth at 1:1 compound to sulbactam concentration by microdilution method; format: functional
Procedure, shortened: (§4)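 Broth microdilution MIC in Chelex-treated, iron-depleted cation-adjusted Mueller-Hinton broth, inoculum 6 × 10^4 cfu/mL. Compound and sulbactam combined 1:1 by mass in a 2-fold dilution series.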

[14] = tested on: Acinetobacter baumannii; test: Antibacterial activity against carbapenem susceptible Acinetobacter baumannii isolate PR-434 assessed as inhibition of bacterial growth at 1:1 compound to sulbactam concentration by microdilution method; format: functional; procedure, shortened: as §4
[15] = tested on: Acinetobacter baumannii; test: Antibacterial activity against carbapenem susceptible Acinetobacter baumannii isolate PR-452 assessed as inhibition of bacterial growth at 1:1 compound to sulbactam concentration by microdilution method; format: functional; procedure, shortened: as §2
[16] = tested on: Acinetobacter baumannii; test: Antibacterial activity against carbapenem resistant Acinetobacter baumannii isolate PR-314 assessed as inhibition of bacterial growth in presence of 20 ug/ml sulbactam by microdilution method; format: functional; settings: dose 20 µg/ml
[17] = tested on: Acinetobacter baumannii; test: Antibacterial activity against carbapenem resistant Acinetobacter baumannii isolate PR-319 assessed as inhibition of bacterial growth in presence of 20 ug/ml sulbactam by microdilution method; format: functional; settings: dose 20 µg/ml
[18] = tested on: Acinetobacter baumannii; test: Antibacterial activity against carbapenem resistant Acinetobacter baumannii isolate PR-326 assessed as inhibition of bacterial growth in presence of 20 ug/ml sulbactam by microdilution method; format: functional; settings: dose 20 µg/ml
[19] = tested on: Acinetobacter baumannii; test: Antibacterial activity against carbapenem resistant Acinetobacter baumannii isolate PR-387 assessed as inhibition of bacterial growth in presence of 20 ug/ml sulbactam by microdilution method; format: functional; settings: dose 20 µg/ml
[20] = tested on: Acinetobacter baumannii; test: Antibacterial activity against carbapenem resistant Acinetobacter baumannii isolate PR-399 assessed as inhibition of bacterial growth in presence of 20 ug/ml sulbactam by microdilution method; format: functional; settings: dose 20 µg/ml
[21] = tested on: Acinetobacter baumannii; test: Antibacterial activity against carbapenem resistant Acinetobacter baumannii isolate PR-482 assessed as inhibition of bacterial growth in presence of 20 ug/ml sulbactam by microdilution method; format: functional; settings: dose 20 µg/ml; procedure, shortened: as §2
[22] = Antibacterial activity against carbapenem susceptible Acinetobacter nosocomialis isolate PR-365 assessed as inhibition of bacterial growth in presence of 20 ug/ml sulbactam by microdilution method; format: functional; settings: dose 20 µg/ml
Procedure, shortened: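 MIC by broth microdilution using iron-depleted (Chelex-treated) cation-adjusted Mueller-Hinton broth and 6 × 10^4 cfu/mL inoculum. Compound serially diluted with sulbactam held constant at 20 μg/mL.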

[23] = Solubility of compound in pH 7.5 phosphate buffer by nephelometry; format: physicochemical
[24] = Metabolic stability in CD-1 mouse microsomes assessed as half life; format: ADME, Microsome
[25] = target: PDE3A (Homo sapiens, UniProt Q14432); test: Inhibition of PDE3A (unknown origin) at 30 uM
[26] = tested on: Pseudomonas aeruginosa; test: Antibacterial activity against wild type Pseudomonas aeruginosa isolate PR-567 assessed as inhibition of bacterial growth by microdilution method; format: functional; procedure, shortened: as §2
[27] = tested on: Pseudomonas aeruginosa; test: Antibacterial activity against wild type Pseudomonas aeruginosa isolate PR-636 leucine at 533 residue assessed as inhibition of bacterial growth by microdilution method; format: functional; procedure, shortened: as §2
[28] = tested on: Pseudomonas aeruginosa; test: Antibacterial activity against wild type Pseudomonas aeruginosa isolate PR-668 leucine at 533 residue assessed as inhibition of bacterial growth by microdilution method; format: functional; procedure, shortened: as §2
[29] = tested on: Pseudomonas aeruginosa; test: Antibacterial activity against Pseudomonas aeruginosa AR-BANK#0229 infected in sc dosed thigh infection mouse model assessed as reduction in CFU treated four times at 6 hrs interval measured at 26 hrs after infection; format: functional, organism-based
Procedure, shortened: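 Neutropenic mice (cyclophosphamide) inoculated intramuscularly with 1.02 × 10^6 CFU/mouse. Drug given SC at 50 and 100 mg/kg q6h at 2, 8, 14 and 20 h post-infection. Thighs harvested at 26 h and weighed. Thigh CFU/g compared with the 2 h baseline (Δ reported) and with vehicle, using one-way ANOVA with Dunnett's test.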

[30] = Substrate activity at VIM-2 (unknown origin) assessed as Kcat by measuring hydrolysis by spectrophotometry; format: ADME
Procedure, shortened: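 Substrate hydrolysis (600 μM start) followed at 336 nm (Δε336 = −4362 M−1 cm−1, 0.2 cm cuvette) to completion; velocities over 10 s intervals along progress curve; Km, Vmax from double reciprocal plot, kcat = Vmax/[E].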

[31] = Plasma concentration in SC dosed CD-1 mouse treated four times at 6 hrs interval measured after 0.167 hrs; format: ADME, organism-based
Procedure, shortened: (§5)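 CD-1 mice dosed SC at 50 mg/kg. Plasma sampled at 0.167 to 24 h, three individual mice per time point, reported as mean and SD in ng/mL.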

[32] = Plasma concentration in SC dosed CD-1 mouse treated four times at 6 hrs interval measured after 2 hrs; format: ADME, organism-based; procedure, shortened: as §5
[33] = Plasma concentration in SC dosed CD-1 mouse treated four times at 6 hrs interval measured after 4 hrs; format: ADME, organism-based; procedure, shortened: as §5
[34] = Plasma concentration in SC dosed CD-1 mouse treated four times at 6 hrs interval measured after 8 hrs; format: ADME, organism-based; procedure, shortened: as §5

Sequence of PDE3A (Q14432 whole entry): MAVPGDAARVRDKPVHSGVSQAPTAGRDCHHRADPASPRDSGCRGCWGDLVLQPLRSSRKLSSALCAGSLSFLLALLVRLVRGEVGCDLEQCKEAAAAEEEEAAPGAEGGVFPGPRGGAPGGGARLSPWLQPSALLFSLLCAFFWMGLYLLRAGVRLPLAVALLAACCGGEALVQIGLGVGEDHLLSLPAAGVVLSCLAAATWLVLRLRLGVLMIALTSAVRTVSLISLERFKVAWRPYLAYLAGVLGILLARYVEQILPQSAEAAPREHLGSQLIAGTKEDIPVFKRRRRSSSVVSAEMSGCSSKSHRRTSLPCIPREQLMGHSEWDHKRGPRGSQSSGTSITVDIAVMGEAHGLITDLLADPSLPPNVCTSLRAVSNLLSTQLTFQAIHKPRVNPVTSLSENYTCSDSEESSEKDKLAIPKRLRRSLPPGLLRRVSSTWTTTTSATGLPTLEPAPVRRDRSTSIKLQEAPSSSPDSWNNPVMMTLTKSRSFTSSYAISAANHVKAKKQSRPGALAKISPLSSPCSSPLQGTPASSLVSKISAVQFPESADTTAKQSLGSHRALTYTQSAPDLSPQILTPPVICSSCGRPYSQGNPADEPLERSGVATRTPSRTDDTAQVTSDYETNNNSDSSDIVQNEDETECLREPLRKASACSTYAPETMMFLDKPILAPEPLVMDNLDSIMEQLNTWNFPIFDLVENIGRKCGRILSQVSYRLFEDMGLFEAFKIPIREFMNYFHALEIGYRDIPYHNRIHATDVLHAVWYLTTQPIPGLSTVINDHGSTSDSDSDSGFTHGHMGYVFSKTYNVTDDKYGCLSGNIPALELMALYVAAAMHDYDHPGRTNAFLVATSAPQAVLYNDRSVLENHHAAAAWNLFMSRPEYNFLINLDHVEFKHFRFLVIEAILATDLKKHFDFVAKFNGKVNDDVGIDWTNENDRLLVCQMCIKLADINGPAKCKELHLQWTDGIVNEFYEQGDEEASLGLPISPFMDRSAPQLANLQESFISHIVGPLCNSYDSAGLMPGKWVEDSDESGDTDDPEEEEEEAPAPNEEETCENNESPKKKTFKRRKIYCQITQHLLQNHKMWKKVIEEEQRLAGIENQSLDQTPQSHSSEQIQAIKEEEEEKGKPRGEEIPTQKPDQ

CC(C)(O/N=C(\C(=O)N[C@H]1CN2CC(C(=O)NCCN3C(=O)c4cc(O)c(O)cc4C3=O)=C(C(=O)O)N2C1=O)c1nc(N)sc1Cl)C(=O)O
MIC50 [1]: 0.5 µg/mL (≈ 0.693 µM)
MIC90 [1]: > 16 µg/mL
MIC [2]: > 16 µg/mL
MIC [3]: > 16 µg/mL
MIC [4]: > 16 µg/mL
MIC [5]: > 16 µg/mL
MIC [6]: > 16 µg/mL
MIC [7]: 16 µg/mL
MIC [8]: 4 µg/mL
MIC [9]: 4 µg/mL
MIC [10]: 2 µg/mL
MIC [11]: 16 µg/mL
MIC [12]: 16 µg/mL
MIC [13]: ≤ 0.25 µg/mL
MIC [14]: 2 µg/mL
MIC [15]: ≤ 0.25 µg/mL
MIC [16]: ≤ 0.25 µg/mL
MIC [17]: 0.5 µg/mL
MIC [18]: ≤ 0.25 µg/mL
MIC [19]: ≤ 0.25 µg/mL
MIC [20]: ≤ 0.25 µg/mL
MIC [21]: ≤ 0.25 µg/mL
MIC [22]: ≤ 0.25 µg/mL
solubility kinetic [23]: > 100 µM
t1/2 [24]: > 1 h
inhibition at 30 µM [25]: > 50%
MIC [26]: ≤ 0.25 µg/mL
MIC [27]: > 16 µg/mL
MIC [28]: > 16 µg/mL
Activity [29]: Dose-Dependent Effect
Kcat [30]: 54 s⁻¹
concentration at 0.167 h [31]: 47400 ng/mL
concentration at 2 h [32]: 3070 ng/mL
concentration at 4 h [33]: 1340 ng/mL
concentration at 8 h [34]: 1200 ng/mL
